Source: ChEMBL document CHEMBL1126572, “Synthesis and pharmacological activity of a series of dihydro-1H-pyrrolo[1,2-a]imidazole-2,5(3H,6H)-diones, a novel class of potent cognition enhancers” (J Med Chem, 1993)

Test system: Rattus norvegicus
Test: Tested for efficiency in responding in radial maze test in rat on the day after treatment at 1 mg/kg sc along with Scopolamine at 50 ug/kg sc
Type: functional
Conditions: route subcutaneous

SMILES	Efficiency
O=C1CN2C(=O)CCC2N1 (stereo not drawn) [DIMIRACETAM]	88.6%
CN1[C@@H]2C[C@@H](OC(=O)[C@H](CO)c3ccccc3)C[C@H]1[C@@H]1O[C@@H]12 [SCOPOLAMINE]	83.9%

Test system: Rattus norvegicus
Test: Percent reversal of scopolamine-induced amnesia rat following 1.0 mg/kg i.p.
Type: functional
Conditions: route intraperitoneal
Procedure, shortened: (§1)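 Male Wistar rats, 200–220 g, acclimatised ≥1 week; one-trial step-through passive avoidance in two-compartment box with electrifiable grid floor. Scopolamine hydrobromide 0.66 mg/kg sc 60 min before learning, test compound or vehicle 30 min before scopolamine; 45 rats per experiment split into saline, scopolamine and treated groups. % amnesia reversal computed from group retention; Fisher's exact test versus scopolamine group.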

SMILES	Reversal
CC(C)CC1C(=O)NC2CCC(=O)N21 (stereo not drawn)	3%
NC(=O)C12CCC(=O)N1CC(=O)N2 (stereo not drawn)	62%
C[C@H]1C(=O)NC2CCC(=O)N21 (stereo partly drawn)	52%
O=C1CN2C(=O)CCC2N1 (stereo not drawn) [DIMIRACETAM]	68%
CCOC(=O)CN1C(=O)CN2C(=O)CCC12 (stereo not drawn)	3%
O=C1NC2CCC(=O)N2C1CO (stereo not drawn)	38%
CCOC(=O)C12CCC(=O)N1CC(=O)N2 (stereo not drawn)	25%
O=C1CN2C(=O)CCCC2N1 (stereo not drawn)	27%
CCN1C(=O)CN2C(=O)CCC12 (stereo not drawn)	0%
O=C1CCC2N1CC(=O)N2C(=O)OCc1ccccc1 (stereo not drawn)	31%
O=C1CN2C(=O)CCCCC2N1 (stereo not drawn)	22%
CC12CCC(=O)N1CC(=O)N2 (stereo not drawn)	40%
O=C1CN2C(=O)CCC2(C(=O)O)N1 (stereo not drawn)	14%
O=C1NC2CCC(=O)N2[C@@H]1Cc1ccccc1 (stereo partly drawn)	19%
CC1C(=O)NC2CCC(=O)N21 (racemic)	38%
O=C1NC2CCC(=O)N2[C@H]1Cc1ccccc1 (stereo partly drawn)	53%
NC(=O)CN1CC(O)CC1=O (stereo not drawn) [OXIRACETAM]	12%
NC(=O)CN1C(=O)CN2C(=O)CCC12 (stereo not drawn)	49%
CC(=O)N1C(=O)CN2C(=O)CCC21 (stereo not drawn)	0%

Same assay, conditions: route intraperitoneal, 1 mg/kg

SMILES	Reversal
CC1C(=O)NC2(C)CCC(=O)N12 (racemic)	38%
CC1C(=O)NC2(C)CCC(=O)N12 (stereo in doubt; 18 (S))	65%

Test system: Rattus norvegicus
Test: Tested for running time in radial maze test in rats on the day of treatment at 1 mg/kg sc along with Scopolamine at 50 ug/kg sc
Type: functional
Conditions: route subcutaneous
Procedure, shortened: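 Male Wistar rats (2 months, 250 g) food-restricted to 80–85% body weight, trained in eight-arm radial maze to criterion (≤9 choices, 3 consecutive days). Scopolamine 50 μg/kg sc 60 min and compound (saline, 2 mL/kg) 90 min before test; mean running time = total running time/total choices, video-tracked; compared with performance on days before and after treatment.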

SMILES	Time
O=C1CN2C(=O)CCC2N1 (stereo not drawn) [DIMIRACETAM]	34.6 s

Test system: Rattus norvegicus
Test: Tested for efficiency in responding in radial maze test in rat on the day before treatment at 1 mg/kg sc along with Scopolamine at 50 ug/kg sc
Type: functional
Conditions: route subcutaneous
Procedure, shortened: (§2)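 Male Wistar rats (2 months old, 250 g), food-restricted to 80-85% body weight, were trained daily in an eight-arm radial maze to criterion (≤9 choices on 3 consecutive days). Scopolamine was given sc 60 min before testing and the test drug sc in saline 90 min before. Treatments were ≥3 days apart with retraining. Efficiency was scored as 8/total choices × 100.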

SMILES	Efficiency
O=C1CN2C(=O)CCC2N1 (stereo not drawn) [DIMIRACETAM]	96.3%
CN1[C@@H]2C[C@@H](OC(=O)[C@H](CO)c3ccccc3)C[C@H]1[C@@H]1O[C@@H]12 [SCOPOLAMINE]	87.3%

Test system: Rattus norvegicus
Test: Tested for running time in radial maze test in rat on the day before treatment at 1 mg/kg sc along with Scopolamine at 50 ug/kg sc
Type: functional
Conditions: route subcutaneous
Procedure, shortened: (§3)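 Eight-arm radial maze in male Wistar rats (2 months old, 250 g) held at 80-85% body weight and trained to ≤9 choices for 3 consecutive days. Scopolamine was given sc 60 min pre-test and the drug sc in isotonic saline 90 min pre-test. Position was video-tracked. Mean running time (s) was total task time divided by number of choices.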

SMILES	Time
O=C1CN2C(=O)CCC2N1 (stereo not drawn) [DIMIRACETAM]	16.6 s
CN1[C@@H]2C[C@@H](OC(=O)[C@H](CO)c3ccccc3)C[C@H]1[C@@H]1O[C@@H]12 [SCOPOLAMINE]	14.3 s

Test system: Rattus norvegicus
Test: Tested for running time in radial maze test in rat on the day after treatment at 1 mg/kg sc along with Scopolamine at 50 ug/kg sc
Type: functional
Conditions: route subcutaneous
Procedure, shortened: as §3

SMILES	Time
O=C1CN2C(=O)CCC2N1 (stereo not drawn) [DIMIRACETAM]	19.6 s
CN1[C@@H]2C[C@@H](OC(=O)[C@H](CO)c3ccccc3)C[C@H]1[C@@H]1O[C@@H]12 [SCOPOLAMINE]	19.6 s

Test system: Rattus norvegicus
Test: Tested for running time in radial maze test in rat on the day of treatment at 1 mg/kg sc along with Scopolamine at 50 ug/kg sc
Type: functional
Conditions: route subcutaneous
Procedure, shortened: as §3

SMILES	Time
CN1[C@@H]2C[C@@H](OC(=O)[C@H](CO)c3ccccc3)C[C@H]1[C@@H]1O[C@@H]12 [SCOPOLAMINE]	34.6 s

Test system: not listed separately
Test: Basicity was assessed from pKB
Type: ADME
Conditions: not given

SMILES	pKB
NC(=O)CNCc1ccccc1	7.2

Test system: Rattus norvegicus
Test: Percent reversal of scopolamine-induced amnesia rat at 0.3 mg/kg po
Type: functional
Conditions: not given
Procedure, shortened: as §1

SMILES	Reversal
O=C1CN2C(=O)CCC2N1 (stereo not drawn) [DIMIRACETAM]	28%
O=C1NC2CCC(=O)N2[C@H]1Cc1ccccc1 (stereo partly drawn)	0%

Test system: Rattus norvegicus
Test: Percent reversal of scopolamine-induced amnesia rat at 0.1 mg/kg ip
Type: functional
Conditions: route intraperitoneal
Procedure, shortened: as §1

SMILES	Reversal
O=C1NC2CCC(=O)N2C1CO (stereo not drawn)	3%
O=C1NC2CCC(=O)N2[C@@H]1Cc1ccccc1 (stereo partly drawn)	15%
O=C1NC2CCC(=O)N2[C@H]1Cc1ccccc1 (stereo partly drawn)	0%

Test system: Rattus norvegicus
Test: Percent reversal of scopolamine-induced amnesia rat at 0.3 mg/kg ip
Type: functional
Conditions: route intraperitoneal
Procedure, shortened: as §1

SMILES	Reversal
NC(=O)C12CCC(=O)N1CC(=O)N2 (stereo not drawn)	38%
C[C@H]1C(=O)NC2CCC(=O)N21 (stereo partly drawn)	0%
O=C1CN2C(=O)CCC2N1 (stereo not drawn) [DIMIRACETAM]	16%
O=C1NC2CCC(=O)N2C1CO (stereo not drawn)	30%
CC12CCC(=O)N1CC(=O)N2 (stereo not drawn)	0%
O=C1NC2CCC(=O)N2[C@@H]1Cc1ccccc1 (stereo partly drawn)	42%
O=C1NC2CCC(=O)N2[C@H]1Cc1ccccc1 (stereo partly drawn)	53%

Same assay, conditions: route intraperitoneal, 0.3 mg/kg

SMILES	Reversal
CC1C(=O)NC2(C)CCC(=O)N12 (racemic)	30%
CC1C(=O)NC2(C)CCC(=O)N12 (stereo in doubt; 18 (S))	10%

Test system: Rattus norvegicus
Test: Percent reversal of scopolamine-induced amnesia rat at 10 mg/kg po
Type: functional
Conditions: not given
Procedure, shortened: as §1

SMILES	Reversal
NC(=O)C12CCC(=O)N1CC(=O)N2 (stereo not drawn)	0%
O=C1CN2C(=O)CCC2N1 (stereo not drawn) [DIMIRACETAM]	60%
O=C1NC2CCC(=O)N2C1CO (stereo not drawn)	42%
CCOC(=O)C12CCC(=O)N1CC(=O)N2 (stereo not drawn)	0%
O=C1CN2C(=O)CCCC2N1 (stereo not drawn)	0%
CC12CCC(=O)N1CC(=O)N2 (stereo not drawn)	0%
O=C1CN2C(=O)CCC2(C(=O)O)N1 (stereo not drawn)	33%
CC1C(=O)NC2CCC(=O)N21 (racemic)	33%
O=C1NC2CCC(=O)N2[C@H]1Cc1ccccc1 (stereo partly drawn)	0%
NC(=O)CN1CC(O)CC1=O (stereo not drawn) [OXIRACETAM]	27%
NC(=O)CN1C(=O)CN2C(=O)CCC12 (stereo not drawn)	9%

Same assay, conditions: 10 mg/kg

SMILES	Reversal
CC1C(=O)NC2(C)CCC(=O)N12 (racemic)	42%
CC1C(=O)NC2(C)CCC(=O)N12 (stereo in doubt; 18 (S))	26%

Test system: Rattus norvegicus
Test: Percent reversal of scopolamine-induced amnesia rat at 1.0 mg/kg po
Type: functional
Conditions: not given
Procedure, shortened: as §1

SMILES	Reversal
NC(=O)C12CCC(=O)N1CC(=O)N2 (stereo not drawn)	0%
O=C1CN2C(=O)CCC2N1 (stereo not drawn) [DIMIRACETAM]	75%
O=C1NC2CCC(=O)N2C1CO (stereo not drawn)	0%
CCOC(=O)C12CCC(=O)N1CC(=O)N2 (stereo not drawn)	0%
O=C1CN2C(=O)CCCC2N1 (stereo not drawn)	0%
O=C1CN2C(=O)CCC2(C(=O)O)N1 (stereo not drawn)	1%
CC1C(=O)NC2CCC(=O)N21 (racemic)	9%
O=C1NC2CCC(=O)N2[C@H]1Cc1ccccc1 (stereo partly drawn)	42%
NC(=O)CN1C(=O)CN2C(=O)CCC12 (stereo not drawn)	0%

Same assay, conditions: 1 mg/kg

SMILES	Reversal
CC1C(=O)NC2(C)CCC(=O)N12 (racemic)	17%
CC1C(=O)NC2(C)CCC(=O)N12 (stereo in doubt; 18 (S))	21%

Test system: Rattus norvegicus
Test: Tested for efficiency in responding in radial maze test in rat on the day of treatment at 1 mg/kg sc along with Scopolamine at 50 ug/kg sc
Type: functional
Conditions: route subcutaneous
Procedure, shortened: as §2

SMILES	Efficiency
O=C1CN2C(=O)CCC2N1 (stereo not drawn) [DIMIRACETAM]	75.6%
CN1[C@@H]2C[C@@H](OC(=O)[C@H](CO)c3ccccc3)C[C@H]1[C@@H]1O[C@@H]12 [SCOPOLAMINE]	63.9%

Test system: Rattus norvegicus
Test: Percent reversal of scopolamine-induced amnesia rat following 10 mg/kg i.p.
Type: functional
Conditions: route intraperitoneal
Procedure, shortened: as §1

SMILES	Reversal
CC(C)CC1C(=O)NC2CCC(=O)N21 (stereo not drawn)	0%
NC(=O)C12CCC(=O)N1CC(=O)N2 (stereo not drawn)	38%
C[C@H]1C(=O)NC2CCC(=O)N21 (stereo partly drawn)	3%
O=C1CN2C(=O)CCC2N1 (stereo not drawn) [DIMIRACETAM]	70%
CCOC(=O)CN1C(=O)CN2C(=O)CCC12 (stereo not drawn)	0%
CCOC(=O)C12CCC(=O)N1CC(=O)N2 (stereo not drawn)	62%
O=C1CN2C(=O)CCCC2N1 (stereo not drawn)	27%
CCN1C(=O)CN2C(=O)CCC12 (stereo not drawn)	0%
O=C1CCC2N1CC(=O)N2C(=O)OCc1ccccc1 (stereo not drawn)	12%
O=C1CN2C(=O)CCCCC2N1 (stereo not drawn)	12%
CC12CCC(=O)N1CC(=O)N2 (stereo not drawn)	46%
O=C1CN2C(=O)CCC2(C(=O)O)N1 (stereo not drawn)	53%
O=C1NC2CCC(=O)N2[C@@H]1Cc1ccccc1 (stereo partly drawn)	0%
CC1C(=O)NC2CCC(=O)N21 (racemic)	38%
O=C1NC2CCC(=O)N2[C@H]1Cc1ccccc1 (stereo partly drawn)	0%
NC(=O)CN1CC(O)CC1=O (stereo not drawn) [OXIRACETAM]	53%
NC(=O)CN1C(=O)CN2C(=O)CCC12 (stereo not drawn)	62%
CC(=O)N1C(=O)CN2C(=O)CCC21 (stereo not drawn)	0%

Same assay, conditions: route intraperitoneal, 10 mg/kg

SMILES	Reversal
CC1C(=O)NC2(C)CCC(=O)N12 (racemic)	0%
CC1C(=O)NC2(C)CCC(=O)N12 (stereo in doubt; 18 (S))	44%

Test system: Rattus norvegicus
Test: Percent reversal of scopolamine-induced amnesia rat at 30 mg/kg po
Type: functional
Conditions: not given
Procedure, shortened: as §1

SMILES	Reversal
CC1C(=O)NC2(C)CCC(=O)N12 (stereo in doubt; 18 (S))	37%
O=C1CN2C(=O)CCC2N1 (stereo not drawn) [DIMIRACETAM]	40%
O=C1NC2CCC(=O)N2C1CO (stereo not drawn)	0%
CC12CCC(=O)N1CC(=O)N2 (stereo not drawn)	26%
O=C1NC2CCC(=O)N2[C@H]1Cc1ccccc1 (stereo partly drawn)	7%
NC(=O)CN1CC(O)CC1=O (stereo not drawn) [OXIRACETAM]	69%
